Data taken from ChEMBL document CHEMBL3351470, “Synthesis and Structure-Activity Relationships of α-Amino-γ-lactone Ketolides: A Novel Class of Macrolide Antibiotics” (2014).
Values after ≈ are worked out from the molar mass of the structure shown.

Legend:
Type in all cases: functional
Staphylococcus aureus [1] = assay: Antibacterial activity against erythromycin-susceptible Staphylococcus aureus by agar microdilution method
Summary of the method: (§1)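 Strains from an in-house culture collection (Pliva Research Institute). MIC determined by agar microdilution following NCCLS standards and reported in μg/mL. Erythromycin-susceptible strains are listed as Ery-S; the panel also includes inducibly resistant (iMLS), constitutively resistant (MLSB) and efflux-resistant (M) strains.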

Staphylococcus aureus [2] = assay: Antibacterial activity against macrolide lincosamide- streptogramin B inducibly-resistant Staphylococcus aureus by agar microdilution method
Summary of the method: (§2)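 Agar microdilution MIC following NCCLS standards; strains taken from the Pliva Research Institute culture collection. Panel grouped by phenotype: erythromycin-susceptible, inducibly MLS-resistant (iMLS), constitutively MLSB-resistant and efflux-resistant (M). Azithromycin, telithromycin and cethromycin tested alongside as references. MIC reported in μg/mL.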

Staphylococcus aureus [3] = assay: Antibacterial activity against macrolide lincosamide- streptogramin B-resistant Staphylococcus aureus by agar microdilution method; summary of the method: as §2
Streptococcus pneumoniae [4] = assay: Antibacterial activity against erythromycin-susceptible Streptococcus pneumoniae by agar microdilution method; summary of the method: as §1
Streptococcus pneumoniae [5] = assay: Antibacterial activity against macrolide lincosamide- streptogramin B inducibly-resistant Streptococcus pneumoniae by agar microdilution method; summary of the method: as §2
Streptococcus pneumoniae [6] = assay: Antibacterial activity against efflux-resistant Streptococcus pneumoniae by agar microdilution method; summary of the method: as §2
Streptococcus pyogenes [7] = assay: Antibacterial activity against erythromycin-susceptible Streptococcus pyogenes by agar microdilution method; summary of the method: as §1
Streptococcus pyogenes [8] = assay: Antibacterial activity against macrolide lincosamide- streptogramin B inducibly-resistant Streptococcus pyogenes by agar microdilution method; summary of the method: as §2
Streptococcus pyogenes [9] = assay: Antibacterial activity against efflux-resistant Streptococcus pyogenes by agar microdilution method; summary of the method: as §2
Haemophilus influenzae = assay: Antibacterial activity against Haemophilus influenzae by agar microdilution method; summary of the method: as §1

CC[C@H]1OC(=O)[C@H](C)[C@@H](O[C@H]2C[C@@](C)(OC)[C@@H](O)[C@H](C)O2)[C@H](C)[C@@H](O[C@@H]2O[C@H](C)C[C@H](N(C)C)[C@H]2O)[C@](C)(O)C[C@@H](C)CN(C)[C@H](C)[C@@H](O)[C@]1(C)O [AZITHROMYCIN]
MIC (Staphylococcus aureus [1]): 1 µg/mL (≈ 1.34 µM)
MIC (Staphylococcus aureus [2]): > 64 µg/mL
MIC (Staphylococcus aureus [3]): > 64 µg/mL
MIC (Streptococcus pneumoniae [4]): ≤ 0.125 µg/mL
MIC (Streptococcus pneumoniae [5]): > 64 µg/mL
MIC (Streptococcus pneumoniae [6]): 4 µg/mL (≈ 5.34 µM)
MIC (Streptococcus pyogenes [7]): ≤ 0.125 µg/mL
MIC (Streptococcus pyogenes [8]): > 64 µg/mL
MIC (Streptococcus pyogenes [9]): 1 µg/mL (≈ 1.34 µM)
MIC (Haemophilus influenzae): 1 µg/mL (≈ 1.34 µM)

CC[C@H]1OC(=O)[C@H](C)C(=O)[C@H](C)[C@@H](O[C@@H]2O[C@H](C)C[C@H](N(C)C)[C@H]2O)[C@](C)(OC)C[C@@H](C)C(=O)[C@H](C)[C@H]2N(CCCCn3cnc(-c4cccnc4)c3)C(=O)O[C@]12C [TELITHROMYCIN]
MIC (Staphylococcus aureus [1]): ≤ 0.125 µg/mL
MIC (Staphylococcus aureus [2]): 0.5 µg/mL (≈ 0.616 µM)
MIC (Staphylococcus aureus [3]): > 64 µg/mL
MIC (Streptococcus pneumoniae [4]): ≤ 0.06 µg/mL
MIC (Streptococcus pneumoniae [5]): ≤ 0.125 µg/mL
MIC (Streptococcus pneumoniae [6]): 0.5 µg/mL (≈ 0.616 µM)
MIC (Streptococcus pyogenes [7]): ≤ 0.06 µg/mL
MIC (Streptococcus pyogenes [8]): 4 µg/mL (≈ 4.93 µM)
MIC (Streptococcus pyogenes [9]): 0.25 µg/mL (≈ 0.308 µM)
MIC (Haemophilus influenzae): 2 µg/mL (≈ 2.46 µM)
